In ChEMBL document CHEMBL1629656, “Oritavancin kills stationary-phase and biofilm Staphylococcus aureus cells in vitro” (Antimicrob Agents Chemother, 2009):
Converted amounts (≈) assume the structure as drawn. The source made the active and inactive calls. No cut-off for these calls is given here.

How the values were obtained:
Staphylococcus aureus [1] = assay: Antimicrobial activity against methicillin-sensitive Staphylococcus aureus ATCC 29213 planktonic cells by broth microdilution method in presence of 0.002% polysorbate 80; format: functional
Staphylococcus aureus [2] = assay: Bacteriostatic activity against stationary-phase methicillin-resistant Staphylococcus aureus ATCC 33591 grown on nutrient-depleted CAMHB medium at 8 ug/ml after 24 hrs by time kill analysis; format: functional, organism-based
Procedure, shortened: (§1)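 Overnight stationary-phase cultures inoculated at ~10^7 CFU/ml into strain-matched spent CAMHB (pH 7.0, filter-sterilized). Oritavancin was kept at 0.002% polysorbate 80; daptomycin wells had 50 μg/ml CaCl2. Incubation at 37°C, 225 rpm. Samples were charcoal-quenched (25 mg/ml) before plating; points are means of duplicates. Bactericidal means ≥3-log drop at 24 h versus inoculum. ≥3 repeats.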

Staphylococcus aureus [3] = assay: Bacteriostatic activity against stationary-phase vancomycin-resistant Staphylococcus aureus isolate VRS5 grown on nutrient-depleted CAMHB medium at 8 ug/ml after 24 hrs by time kill analysis; format: functional, organism-based; procedure, shortened: as §1
Staphylococcus aureus [4] = assay: Antimicrobial activity against methicillin-sensitive Staphylococcus aureus ATCC 29213 assessed as inhibition of biofilm formation after 24 hrs by serial dilution method in presence of 0.002% polysorbate 80; format: functional
Staphylococcus aureus [5] = assay: Antimicrobial activity against 4.6 X 10^6 CFU/peg methicillin-susceptible Staphylococcus aureus ATCC 29213 planktonic cells by broth microdilution method
Staphylococcus aureus [6] = assay: Bactericidal activity against stationary-phase vancomycin-resistant Staphylococcus aureus isolate VRS5 grown on nutrient-depleted CAMHB medium at 4 ug/ml after 24 hrs by time kill analysis; format: functional, organism-based; procedure, shortened: as §1
Staphylococcus aureus [7] = assay: Antimicrobial activity against methicillin-resistant Staphylococcus aureus ATCC 33591 assessed as inhibition of biofilm formation after 24 hrs by serial dilution method in presence of 0.002% polysorbate 80; format: functional
Staphylococcus aureus [8] = assay: Antimicrobial activity against vancomycin-resistant Staphylococcus aureus isolate VRS5 planktonic cells by broth microdilution method in presence of 0.002% polysorbate 80; format: functional
Staphylococcus aureus [9] = assay: Bactericidal activity against stationary-phase vancomycin-resistant Staphylococcus aureus isolate VRS5 grown on nutrient-depleted CAMHB medium at 2 ug/ml after 24 hrs by time kill analysis
Homo sapiens = assay: fCmax in human at 450 […]; format: ADME, organism-based; conditions: in vivo
Staphylococcus aureus [10] = assay: Antimicrobial activity against methicillin-resistant Staphylococcus aureus ATCC 33591 planktonic cells by broth microdilution method in presence of 0.002% polysorbate 80; format: functional
Staphylococcus aureus [11] = assay: Bactericidal activity against stationary-phase methicillin-resistant Staphylococcus aureus ATCC 33591 grown on nutrient-depleted CAMHB medium at 4 ug/ml after 24 hrs by time kill analysis; format: functional, organism-based; procedure, shortened: as §1
Staphylococcus aureus [12] = assay: Bactericidal activity against stationary-phase methicillin-resistant Staphylococcus aureus ATCC 33591 grown on nutrient-depleted CAMHB medium at 2 ug/ml after 24 hrs by time kill analysis; format: functional, organism-based; procedure, shortened: as §1
Staphylococcus aureus [13] = assay: Antimicrobial activity against 4.6 X 10^6 CFU/peg methicillin-susceptible Staphylococcus aureus ATCC 29213 assessed as inhibition of biofilm formation after 24 hrs by serial dilution method
Staphylococcus aureus [14] = assay: Bactericidal activity against stationary-phase methicillin-sensitive Staphylococcus aureus ATCC 29213 grown on nutrient-depleted CAMHB medium at 4 ug/ml after 24 hrs by time kill analysis; format: functional, organism-based; procedure, shortened: as §1
Staphylococcus aureus [15] = assay: Antimicrobial activity against stationary-phase methicillin-sensitive Staphylococcus aureus ATCC 29213 grown on nutrient-depleted CAMHB medium assessed as membrane depolarization at 16 ug/ml after 30 mins using DiSC3(5) dye based fluorescence spectrophotometry; format: functional, organism-based
Procedure, shortened: (§2)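 MSSA ATCC 29213 exponential-phase cells (OD600 ≈0.25 subculture in CAMHB) or stationary-phase cells were washed in 10 mM HEPES-Cl pH 7.5 with 50 μg/ml CaCl2; buffer had 5 mM glucose for exponential cells and none for stationary cells. Cells were loaded with 1.5 μM DiSC3(5) for 30 min in the dark, then diluted to OD600 0.005. Drug was added without polysorbate 80 and fluorescence (ex 612/em 665 nm) followed in real time for 30 min. Three repeats; one shown.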

Staphylococcus aureus [16] = assay: Bactericidal activity against stationary-phase methicillin-sensitive Staphylococcus aureus ATCC 29213 assessed as log reduction in bacterial count at 16 ug/ml within 2 hrs by time kill analysis; format: functional
Procedure, shortened: (§3)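 Short (2-h) time-kill of ATCC 29213 at OD600 0.005 (~10^6 CFU/ml) in 10 mM HEPES-Cl pH 7.5 with 50 μg/ml CaCl2. Exponential cells had 5 mM glucose and stationary cells none. Oritavancin was tested without polysorbate 80; viable counts were taken by serial dilution plating. Three repeats; one shown.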

Staphylococcus aureus [17] = assay: Bactericidal activity against exponential-phase methicillin-sensitive Staphylococcus aureus ATCC 29213 grown on nutrient-depleted CAMHB medium at 0.5 ug/ml after 24 hrs by time kill analysis; format: functional, organism-based
Staphylococcus aureus [18] = assay: Bactericidal activity against exponential-phase methicillin-sensitive Staphylococcus aureus ATCC 29213 assessed as log reduction in bacterial count at 16 ug/ml within 15 mins by time kill analysis; format: functional; procedure, shortened: as §3
Staphylococcus aureus [19] = assay: Inhibition of cell division in stationary-phase methicillin-resistant Staphylococcus aureus ATCC 43300 assessed as absence of appearance of septal midline at 16 ug/ml by transmission electron microscopy; format: functional, organism-based
Procedure, shortened: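 Stationary-phase MRSA ATCC 43300 (5 × 10^7 CFU/ml) exposed for 3 h in nutrient-depleted CAMHB. Cells were fixed in 2.5% glutaraldehyde, post-fixed in 2% osmium tetroxide and en bloc stained with uranyl acetate. Samples were ethanol-dehydrated, embedded in LR White, thin-sectioned, and stained with uranyl acetate/lead citrate. Septa were viewed by TEM at 100 kV.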

Staphylococcus aureus [20] = assay: Antimicrobial activity against exponential-phase methicillin-sensitive Staphylococcus aureus ATCC 29213 grown on nutrient-depleted CAMHB medium assessed as membrane depolarization at 16 ug/ml after 30 mins using DiSC3(5) dye based fluorescence spectrophotometry; format: functional, organism-based; procedure, shortened: as §2
Staphylococcus aureus [21] = assay: Bactericidal activity against stationary-phase methicillin-sensitive Staphylococcus aureus ATCC 29213 grown on nutrient-depleted CAMHB medium at 16 ug/ml after 24 hrs by time kill analysis; format: functional, organism-based; procedure, shortened: as §1
Staphylococcus aureus [22] = assay: Antimicrobial activity against exponential-phase methicillin-sensitive Staphylococcus aureus ATCC 29213 grown on nutrient-depleted CAMHB medium assessed as membrane permeability at 16 ug/ml after 30 mins by propidium iodide staining-based fluorescence spectrophotometry; format: functional, organism-based
Procedure, shortened: (§4)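 Cells prepared as for depolarization: exponential-phase ATCC 29213 in HEPES-CaCl2 buffer with 5 mM glucose, stationary-phase without glucose, final OD600 0.005. Stained with 5 μM Syto 9 plus 30 μM propidium iodide. Fluorescence (ex 485/em 535 nm) monitored for 30 min after drug addition, without polysorbate 80. Three repeats; one shown.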

Staphylococcus aureus [23] = assay: Bactericidal activity against stationary-phase vancomycin-resistant Staphylococcus aureus isolate VRS5 grown on nutrient-depleted CAMHB medium 16 ug/ml after 24 hrs by time kill analysis; format: functional, organism-based; procedure, shortened: as §1
Staphylococcus aureus [24] = assay: Antimicrobial activity against vancomycin-resistant Staphylococcus aureus isolate VRS5 assessed as inhibition of biofilm formation after 24 hrs by serial dilution method in presence of 0.002% polysorbate 80; format: functional
Staphylococcus aureus [25] = assay: Bactericidal activity against exponential-phase methicillin-sensitive Staphylococcus aureus ATCC 29213 grown on nutrient-depleted CAMHB medium at 4 ug/ml after 24 hrs by time kill analysis; format: functional, organism-based
Staphylococcus aureus [26] = assay: Bactericidal activity against exponential-phase methicillin-sensitive Staphylococcus aureus ATCC 29213 grown on nutrient-depleted CAMHB medium at 16 ug/ml after 24 hrs by time kill analysis; format: functional, organism-based
Staphylococcus aureus [27] = assay: Antimicrobial activity against stationary-phase methicillin-sensitive Staphylococcus aureus ATCC 29213 grown on nutrient-depleted CAMHB medium assessed as membrane permeability at 16 ug/ml after 30 mins by propidium iodide staining-based fluorescence spectrophotometry; format: functional, organism-based; procedure, shortened: as §4
Staphylococcus aureus [28] = assay: Antimicrobial activity against stationary-phase methicillin-sensitive Staphylococcus aureus ATCC 29213 assessed as membrane permeability at 4 ug/ml after 30 mins by propidium iodide staining-based fluorescence spectrophotometry; format: functional, organism-based
Procedure, shortened: (§5)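 Cells prepared as for depolarization, in HEPES-CaCl2 buffer with glucose (exponential) or without (stationary), OD600 0.005. Syto 9 at 5 μM and propidium iodide at 30 μM. Drug added without polysorbate 80. Loss of Syto 9 fluorescence (ex 485/em 535 nm) read for 30 min. Three repeats.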

Staphylococcus aureus [29] = assay: Bactericidal activity against stationary-phase methicillin-sensitive Staphylococcus aureus ATCC 29213 assessed as log reduction in bacterial count at 4 ug/ml within 2 hrs by time kill analysis; format: functional
Staphylococcus aureus [30] = assay: Antimicrobial activity against stationary-phase methicillin-sensitive Staphylococcus aureus ATCC 29213 membrane depolarization at 4 ug/ml after 30 mins using DiSC3(5) dye based fluorescence spectrophotometry; format: functional, organism-based
Procedure, shortened: (§6)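 Cells loaded with 1.5 μM DiSC3(5) 30 min in the dark at ambient temperature, diluted to OD600 0.005. Drug added without polysorbate 80. Fluorescence (ex 612/em 665 nm) followed for 30 min. Three repeats.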

Staphylococcus aureus [31] = assay: Antimicrobial activity against exponential-phase methicillin-sensitive Staphylococcus aureus ATCC 29213 assessed as membrane permeability at 4 ug/ml after 30 mins by propidium iodide staining-based fluorescence spectrophotometry; format: functional, organism-based; procedure, shortened: as §5
Staphylococcus aureus [32] = assay: Bactericidal activity against exponential-phase methicillin-sensitive Staphylococcus aureus ATCC 29213 assessed as log reduction in bacterial count at 4 ug/ml within 2 hrs by time kill analysis; format: functional
Staphylococcus aureus [33] = assay: Antimicrobial activity against exponential-phase methicillin-sensitive Staphylococcus aureus ATCC 29213 assessed as membrane depolarization at 4 ug/ml after 30 mins using DiSC3(5) dye based fluorescence spectrophotometry; format: functional, organism-based; procedure, shortened: as §6

## CC(=O)NC[C@H]1CN(c2ccc(N3CCOCC3)c(F)c2)C(=O)O1 [LINEZOLID]
Staphylococcus aureus [1]
  MIC: 8 µg/mL
Staphylococcus aureus [2]
  Activity: inactive
Staphylococcus aureus [3]
  Activity: inactive
Staphylococcus aureus [4]
  MBEC: >128 µg/mL
Staphylococcus aureus [5]
  MIC: 8 µg/mL (≈ 23.7 µM)

## CO[C@H]1/C=C/O[C@@]2(C)Oc3c(C)c(O)c4c(O)c(c(/C=N/N5CCN(C)CC5)c(O)c4c3C2=O)NC(=O)/C(C)=C\C=C\[C@H](C)[C@H](O)[C@@H](C)[C@@H](O)[C@@H](C)[C@H](OC(C)=O)[C@@H]1C [RIFAMPIN]
Staphylococcus aureus [1]
  MIC: < 0.02 µg/mL
Staphylococcus aureus [6]
  Activity: inactive
Staphylococcus aureus [7]
  MBEC: 0.25 µg/mL
Staphylococcus aureus [8]
  MIC: < 0.03 µg/mL
Staphylococcus aureus [9]
  Activity: inactive
Homo sapiens
  fCmax: 2 µg/mL
Staphylococcus aureus [10]
  MIC: < 0.03 µg/mL
Staphylococcus aureus [4]
  MBEC: 4 µg/mL
Staphylococcus aureus [11]
  Activity: Active
Staphylococcus aureus [12]
  Activity: Active

## CN[C@H](CC(C)C)C(=O)N[C@H]1C(=O)N[C@@H](CC(N)=O)C(=O)N[C@H]2C(=O)N[C@H]3C(=O)N[C@H](C(=O)N[C@H](C(=O)O)c4cc(O)cc(O)c4-c4cc3ccc4O)[C@H](O)c3ccc(c(Cl)c3)Oc3cc2cc(c3O[C@@H]2O[C@H](CO)[C@@H](O)[C@H](O)[C@H]2O[C@H]2C[C@](C)(N)[C@H](O)[C@H](C)O2)Oc2ccc(cc2Cl)[C@H]1O [VANCOMYCIN]
Staphylococcus aureus [13]
  MBEC: >128 µg/mL
Staphylococcus aureus [14]
  Activity: inactive
Staphylococcus aureus [15]
  Activity: inactive
Staphylococcus aureus [7]
  MBEC: >=128 ug ml-1
Staphylococcus aureus [8]
  MIC: > 128 µg/mL
Staphylococcus aureus [16]
  Activity: inactive
Staphylococcus aureus [17]
  Activity: Active
Staphylococcus aureus [18]
  Activity: inactive
Staphylococcus aureus [19]
  inhibition: inactive
Staphylococcus aureus [20]
  Activity: inactive
Staphylococcus aureus [21]
  Activity: inactive
Staphylococcus aureus [22]
  Activity: inactive
Staphylococcus aureus [4]
  MBEC: >128 µg/mL
Staphylococcus aureus [23]
  Activity: inactive
Staphylococcus aureus [24]
  MBEC: >128 µg/mL
Staphylococcus aureus [25]
  Activity: Active
Staphylococcus aureus [26]
  Activity: Active
Staphylococcus aureus [27]
  Activity: inactive

## CCCCCCCCCC(=O)N[C@@H](Cc1c[nH]c2ccccc12)C(=O)N[C@H](CC(N)=O)C(=O)N[C@@H](CC(=O)O)C(=O)N[C@@H]1C(=O)NCC(=O)N[C@@H](CCCN)C(=O)N[C@@H](CC(=O)O)C(=O)N[C@H](C)C(=O)N[C@@H](CC(=O)O)C(=O)NCC(=O)N[C@H](CO)C(=O)N[C@@H]([C@H](C)CC(=O)O)C(=O)N[C@@H](CC(=O)c2ccccc2N)C(=O)O[C@@H]1C
Staphylococcus aureus [14]
  Activity: inactive
Staphylococcus aureus [28]
  Activity: inactive
Staphylococcus aureus [29]
  FC: 0.7
Staphylococcus aureus [6]
  Activity: inactive
Staphylococcus aureus [17]
  Activity: Active
Staphylococcus aureus [9]
  Activity: inactive
Staphylococcus aureus [30]
  Activity: inactive
Staphylococcus aureus [31]
  Activity: Active
Staphylococcus aureus [32]
  FC: 3.4
Staphylococcus aureus [21]
  Activity: inactive
Staphylococcus aureus [33]
  Activity: Active
Staphylococcus aureus [25]
  Activity: Active
Staphylococcus aureus [11]
  Activity: Active
Staphylococcus aureus [26]
  Activity: Active
Staphylococcus aureus [12]
  Activity: Active
